Common to all, as to format: functional
Experiment [1] concerns the target T1, Soluble guanylate cyclase (Homo sapiens) (UniProt Q02153+O75343+P33402+Q02108). Kind of experiment: Ratio of activation of sGC by compound over that of control, in absence of carbon monooxide (basal activity 33+/-3 nmol/min/mg).
Experiment [2] has as its target Soluble guanylate cyclase (Homo sapiens, UniProt O75343+P33402+Q02108+Q02153). The experiment can be described thus: Effect on YC-1 mediated activation of sGC in presence of carbon monoxide. The method, boiled down: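 Purified sGC from a baculovirus/Sf9 expression system, measured with CO by end-point assay in 4% v/v DMSO across a range of YC-1 concentrations, with and without a fixed level of the test compound. Assays ran 2 min in triplicate, and errors are mean + range/2. EC50 came from a four-parameter logistic fit.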

Experiment [3] deals with T1, Soluble guanylate cyclase (Homo sapiens). Kind of experiment: Ratio of activation of sGC by compound over that of control, in presence of carbon monooxide (basal activity 33+/-3 nmol/min/mg in absence of CO).

Chain of Soluble guanylate cyclase (Q02153 whole entry): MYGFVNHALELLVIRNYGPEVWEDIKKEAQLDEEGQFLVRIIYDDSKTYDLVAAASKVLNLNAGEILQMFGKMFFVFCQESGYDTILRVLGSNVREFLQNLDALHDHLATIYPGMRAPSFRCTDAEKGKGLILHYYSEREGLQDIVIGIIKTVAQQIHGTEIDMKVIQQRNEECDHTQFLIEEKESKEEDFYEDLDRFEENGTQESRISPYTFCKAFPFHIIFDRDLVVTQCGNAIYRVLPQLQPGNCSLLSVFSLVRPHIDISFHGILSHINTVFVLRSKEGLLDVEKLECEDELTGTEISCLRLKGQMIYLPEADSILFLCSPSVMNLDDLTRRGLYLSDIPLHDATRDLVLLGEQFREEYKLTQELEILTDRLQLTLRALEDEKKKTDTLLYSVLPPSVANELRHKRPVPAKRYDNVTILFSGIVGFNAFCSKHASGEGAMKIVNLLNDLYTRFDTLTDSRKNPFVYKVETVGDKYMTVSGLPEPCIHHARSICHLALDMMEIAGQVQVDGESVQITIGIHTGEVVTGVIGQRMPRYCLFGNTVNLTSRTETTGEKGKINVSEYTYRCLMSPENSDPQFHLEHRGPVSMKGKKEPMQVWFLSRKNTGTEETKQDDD
Chain of Soluble guanylate cyclase (O75343 whole entry): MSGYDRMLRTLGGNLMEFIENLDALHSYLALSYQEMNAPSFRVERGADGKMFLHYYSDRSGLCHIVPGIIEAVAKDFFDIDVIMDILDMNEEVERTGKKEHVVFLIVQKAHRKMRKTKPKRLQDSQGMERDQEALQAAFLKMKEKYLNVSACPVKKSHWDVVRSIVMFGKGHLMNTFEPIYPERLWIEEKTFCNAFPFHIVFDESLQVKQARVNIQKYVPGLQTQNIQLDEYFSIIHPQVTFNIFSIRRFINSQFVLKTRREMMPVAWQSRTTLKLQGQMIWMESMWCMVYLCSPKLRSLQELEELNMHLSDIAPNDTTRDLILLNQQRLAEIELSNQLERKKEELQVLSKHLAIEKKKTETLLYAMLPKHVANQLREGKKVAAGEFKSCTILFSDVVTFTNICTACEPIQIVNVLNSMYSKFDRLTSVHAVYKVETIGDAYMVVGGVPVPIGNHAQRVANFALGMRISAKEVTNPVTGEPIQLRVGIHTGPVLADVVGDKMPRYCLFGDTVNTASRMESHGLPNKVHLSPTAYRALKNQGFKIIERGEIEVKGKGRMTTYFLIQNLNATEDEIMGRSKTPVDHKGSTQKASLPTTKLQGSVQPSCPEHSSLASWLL
Chain of Soluble guanylate cyclase (P33402 whole entry): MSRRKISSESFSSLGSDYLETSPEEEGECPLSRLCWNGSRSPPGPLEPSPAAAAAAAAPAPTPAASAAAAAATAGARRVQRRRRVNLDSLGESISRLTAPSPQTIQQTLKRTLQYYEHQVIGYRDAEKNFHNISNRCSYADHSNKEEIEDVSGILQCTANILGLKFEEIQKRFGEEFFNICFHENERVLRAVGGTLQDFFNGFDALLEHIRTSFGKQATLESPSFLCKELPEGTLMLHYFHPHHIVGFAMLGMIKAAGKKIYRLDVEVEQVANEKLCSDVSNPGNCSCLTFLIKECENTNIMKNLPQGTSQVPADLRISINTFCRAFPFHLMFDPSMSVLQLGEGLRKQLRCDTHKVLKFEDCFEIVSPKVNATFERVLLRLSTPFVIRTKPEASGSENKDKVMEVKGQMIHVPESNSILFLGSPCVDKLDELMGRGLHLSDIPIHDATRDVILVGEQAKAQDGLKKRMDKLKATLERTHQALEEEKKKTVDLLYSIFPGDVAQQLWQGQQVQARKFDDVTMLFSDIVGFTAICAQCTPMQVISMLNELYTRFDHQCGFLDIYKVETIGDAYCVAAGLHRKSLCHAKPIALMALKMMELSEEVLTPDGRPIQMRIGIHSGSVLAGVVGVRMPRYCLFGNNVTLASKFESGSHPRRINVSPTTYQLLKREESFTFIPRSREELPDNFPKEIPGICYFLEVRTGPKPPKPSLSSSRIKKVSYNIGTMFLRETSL
Chain of Soluble guanylate cyclase (Q02108 whole entry): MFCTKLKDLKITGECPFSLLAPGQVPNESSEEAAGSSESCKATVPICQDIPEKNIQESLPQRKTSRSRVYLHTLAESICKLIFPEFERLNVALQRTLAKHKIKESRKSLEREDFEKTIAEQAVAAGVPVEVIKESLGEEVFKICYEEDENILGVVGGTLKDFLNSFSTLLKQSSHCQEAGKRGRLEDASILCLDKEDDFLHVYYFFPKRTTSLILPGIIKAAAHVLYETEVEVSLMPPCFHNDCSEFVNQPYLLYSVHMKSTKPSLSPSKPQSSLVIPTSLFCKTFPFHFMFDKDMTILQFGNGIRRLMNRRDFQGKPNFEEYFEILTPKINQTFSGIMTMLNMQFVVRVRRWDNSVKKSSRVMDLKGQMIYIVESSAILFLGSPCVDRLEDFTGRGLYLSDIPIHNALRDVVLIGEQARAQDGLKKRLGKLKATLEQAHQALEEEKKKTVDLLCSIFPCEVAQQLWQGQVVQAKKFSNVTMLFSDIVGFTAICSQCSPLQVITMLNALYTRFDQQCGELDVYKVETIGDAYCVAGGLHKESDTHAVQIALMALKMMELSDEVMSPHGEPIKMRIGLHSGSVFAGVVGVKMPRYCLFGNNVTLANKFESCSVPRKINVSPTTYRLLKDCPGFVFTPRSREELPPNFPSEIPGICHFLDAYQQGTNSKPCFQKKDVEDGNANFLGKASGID

One may read the EC50 as the concentration needed to bring the measured effect to its halfway point. Consider `[N-]=[N+]=Nc1ccc2c(-c3ccc(CO)o3)nn(Cc3ccccc3)c2c1`, for which the results for the Activity in experiment [1] and in experiment [3] were 3.4 and 29, respectively. Also, in experiment [2], the EC50 amounted to 21.9 µM.
As for `[N-]=[N+]=Nc1ccc(Cn2nc(-c3ccc(CO)o3)c3ccccc32)cc1`, the Activity in experiment [1] came to 4.7; in experiment [3] it was 20.3.
For `[N-]=[N+]=Nc1ccc2c(c1)c(-c1ccc(CO)o1)nn2Cc1ccccc1`, the Activity stood at 1.7 in experiment [1] and 4.4 in experiment [3].
Take `OCc1ccc(-c2nn(Cc3ccccc3)c3ccccc23)o1`: the figures for the Activity in experiment [1] and in experiment [3] were 9.2 and 139, respectively.
Turning to `[N-]=[N+]=Nc1cccc(Cn2nc(-c3ccc(CO)o3)c3ccccc32)c1`, the Activity in experiment [1] stood at 2; in experiment [3] it was 7.1.

For the origin of these results see ChEMBL document CHEMBL1138113, “The design and synthesis of YC-1 analogues as probes for soluble guanylate cyclase” (Bioorg Med Chem Lett, 2006).
